In publication PMC4876925 (Nano research, 2016):
Residues, ends and D or L forms follow the SMILES beside them.

Experiments:
[1] = system: WEHI-164 fibrosarcoma; assay: Anti-tumor activity in the WEHI-164 fibrosarcoma model; format: in vivo, BALB/c female mice; conditions: dose-escalation, i.v.
Summary of the method: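 Female BALB/c mice, 6–7 weeks old, received 1.5 × 10^6 WEHI-164 cells s.c. in the left flank. On day 5, mice got single i.v. doses of TNF-loaded gold nanoparticles (1–4 or 9–16 bioactive TNF molecules/nanoparticle) in 0.9% NaCl with 100 µg/mL HSA. Tumors were measured with calipers and volumes from day 5 to day 9 were normalized to day 5. Data are mean ± SE from 1–7 independent experiments, 6 mice each.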

[2] = cited from earlier work
[3] = biological target: αvβ3 (Homo sapiens, UniProt P05106+P06756); assay: Integrin competitive binding assay with CisoDGRC-peroxidase
[4] = biological target: recombinant human His-tagged CD13 (Homo sapiens, UniProt P15144); assay: CD13 enzymatic activity assay; format: biochemical

CNGRCG-TNF (disulfide) [NGR-TNF]
Shape of dose-response curve (tumor growth day 5 to day 9) [1]: U-shaped dose-response curve

CNGRC (disulfide) [NGR-2C]
Half-life of asparagine (deamidation) [2]: 3 to 4 h

N=C(N)NCCC[C@@H]1NC(=O)CNC(=O)[C@H](CC(N)=O)NC(=O)CNC(=O)[C@H](CS)NC(=O)CNC1=O [N1, c(CGNGRG)] (cyclo(CGNGRG))
EC50 [3]: 10 µM
CD13 inhibition efficiency relative to NGR-2C(Y) ([4]; enzyme inhibition, 30 min at 37 °C): 5–6 fold
Binding efficiency to CD13 relative to CNGRC (NGR-2C) and c(CNGRGG) (N3) ([4]; recombinant soluble CD13, enzyme binding and inhibition experiments): 6–10 fold
